What was measured:
[1] = Terminal half life in Beagle dog at 3 mg/kg, po administered via gelatin capsule as single dose; type: ADME, organism-based, Canis lupus familiaris; design: dose 3 mg/kg, route oral; settings: in vivo, read-out: beta t1/2 (converted)
[2] = Cmax in BALB/c mouse at 30 mg/kg, po administered as single dose; type: ADME, organism-based; design: dose 30 mg/kg, route oral; settings: in vivo
[3] = biological target: Tyrosine-protein kinase JAK1 (Homo sapiens, UniProt P23458); test: Inhibition of recombinant JAK1 using Poly (Glu,Ala,Tyr) as substrate after 2 hrs by luminescence assay
Chain of Tyrosine-protein kinase JAK1 (P23458 whole entry): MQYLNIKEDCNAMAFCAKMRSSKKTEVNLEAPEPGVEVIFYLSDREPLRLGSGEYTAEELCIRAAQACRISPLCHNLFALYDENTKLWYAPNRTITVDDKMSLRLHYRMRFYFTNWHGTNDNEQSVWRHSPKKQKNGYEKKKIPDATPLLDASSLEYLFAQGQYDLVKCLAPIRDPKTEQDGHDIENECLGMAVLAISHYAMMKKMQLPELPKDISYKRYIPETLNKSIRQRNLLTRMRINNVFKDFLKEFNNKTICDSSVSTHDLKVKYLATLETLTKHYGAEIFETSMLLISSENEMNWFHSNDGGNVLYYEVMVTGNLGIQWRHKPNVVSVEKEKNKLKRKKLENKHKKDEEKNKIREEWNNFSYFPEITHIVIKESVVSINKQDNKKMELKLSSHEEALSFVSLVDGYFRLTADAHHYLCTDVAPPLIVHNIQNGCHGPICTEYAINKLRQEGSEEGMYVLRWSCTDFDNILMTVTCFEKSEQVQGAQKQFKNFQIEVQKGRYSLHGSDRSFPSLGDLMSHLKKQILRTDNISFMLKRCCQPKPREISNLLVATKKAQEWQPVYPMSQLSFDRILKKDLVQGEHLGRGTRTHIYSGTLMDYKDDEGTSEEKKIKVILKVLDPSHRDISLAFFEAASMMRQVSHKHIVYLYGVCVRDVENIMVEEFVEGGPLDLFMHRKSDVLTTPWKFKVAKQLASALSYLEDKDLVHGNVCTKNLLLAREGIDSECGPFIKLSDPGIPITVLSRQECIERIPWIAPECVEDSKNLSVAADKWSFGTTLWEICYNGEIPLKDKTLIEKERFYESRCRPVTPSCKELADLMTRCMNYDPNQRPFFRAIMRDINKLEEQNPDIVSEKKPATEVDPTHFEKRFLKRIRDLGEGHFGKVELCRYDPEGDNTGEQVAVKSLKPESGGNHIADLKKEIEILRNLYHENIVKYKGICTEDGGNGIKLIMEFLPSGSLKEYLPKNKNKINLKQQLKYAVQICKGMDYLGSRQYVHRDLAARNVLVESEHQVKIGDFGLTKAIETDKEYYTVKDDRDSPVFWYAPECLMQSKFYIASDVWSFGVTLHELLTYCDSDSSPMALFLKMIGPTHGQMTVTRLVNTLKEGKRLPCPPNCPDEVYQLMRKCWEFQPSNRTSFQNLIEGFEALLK
Method in brief: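 Luciferase-coupled ATP-depletion luminescence assay in 50 mM Hepes pH 7.5 with MgCl₂, MnCl₂, BGP, DTT and orthovanadate, 2 h at room temperature. Conditions per target: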

MV4-11 [4] = test: Antitumor activity against human MV4-11 cells harboring FLT3 ITD xenografted in athymic BALB/c nude mouse assessed as survival at 100 mg/kg, po qd administered for 21 consecutive days measured up to 55 days ( Rvb = 33 days ); type: functional
[5] = Plasma protein binding in human at 1000 ng/ml by equilibrium dialysis assay; type: ADME, cell-free; settings: read-out: PPB (converted)
Method in brief: (§1)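 Equilibrium dialysis of mouse, dog or human plasma spiked to 1000 ng/mL against PBS, 4 h at 37 °C. The buffer side was extracted with MTBE in triplicate and analysed by LC/MS/MS.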

[6] = Cmax in Wistar rat at 10 mg/kg, po administered as single dose; type: ADME, organism-based; design: dose 10 mg/kg, route oral; settings: in vivo
Mus musculus [7] = test: Toxicity in athymic BALB/c nude mouse allografted with mouse BA/F3 cells harboring JAK2 V617F mutant assessed as body weight loss at 75 mg/kg, po administered twice daily for 13 consecutive days starting from day 4 post challenge relative to control; type: organism-based, BaF3; design: dose 75 mg/kg, route oral; settings: in vivo
Cytochrome P450 1A2 = biological target: T1, Cytochrome P450 1A2 (Homo sapiens, UniProt P05177); test: Inhibition of CYP1A2 in human liver microsomes assessed as decrease in formation of resorufin from ethoxyresorufin substrate after 5 mins by LC-MS/MS; type: ADME, Microsome
T1 sequence (P05177 whole entry): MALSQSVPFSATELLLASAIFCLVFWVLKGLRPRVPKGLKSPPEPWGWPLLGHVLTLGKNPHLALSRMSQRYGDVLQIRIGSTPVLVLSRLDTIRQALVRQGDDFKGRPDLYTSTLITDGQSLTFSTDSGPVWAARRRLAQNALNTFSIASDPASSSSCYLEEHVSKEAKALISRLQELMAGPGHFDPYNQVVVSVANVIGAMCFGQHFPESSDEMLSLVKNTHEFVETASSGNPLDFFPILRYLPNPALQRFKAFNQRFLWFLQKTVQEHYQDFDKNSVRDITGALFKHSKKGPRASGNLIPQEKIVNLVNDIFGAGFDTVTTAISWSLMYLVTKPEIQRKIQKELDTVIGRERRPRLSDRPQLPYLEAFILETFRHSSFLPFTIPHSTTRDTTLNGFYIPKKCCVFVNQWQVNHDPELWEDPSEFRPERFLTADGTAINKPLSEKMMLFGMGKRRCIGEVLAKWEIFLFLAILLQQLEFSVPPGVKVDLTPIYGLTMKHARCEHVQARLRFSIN
Method in brief: (§2)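 Human liver microsomes with 1 mM NADPH at 37 °C. Test compound at 0.05–25 μM (final DMSO 0.35%). Conditions per isoform: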

Mus musculus [8] = test: Toxicity in athymic BALB/c nude mouse xenografted with human MV4-11 cells harboring FLT3 ITD assessed as body weight loss at 50 to 100 mg/kg, po qd administered for 21 consecutive days measured up to 55 days relative to control; type: organism-based; design: dose 50-100 mg/kg, route oral; settings: in vivo, 1320 h
Method in brief: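 Female BALB/c nude mice implanted subcutaneously in right flank with 1 × 10⁷ MV4-11 cells in Matrigel 1:1. At about 130 mm³, oral once-daily dosing at 25, 50 or 100 mg/kg (free base) for 21 days, 8–10 mice per group. Tumours followed to day 55 or 1000 mm³; body weight assessed at termination.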

Cytochrome P450 2C9 = Cytochrome P450 2C9 (Homo sapiens, UniProt P11712); test: Inhibition of CYP2C9 in human liver microsomes assessed as decrease in formation of 4-hydroxytolbutamide from tolbutamide substrate after 60 mins by LC-MS/MS; type: ADME, Microsome; method in brief: as §2
Chain of Cytochrome P450 2C9 (P11712 whole entry): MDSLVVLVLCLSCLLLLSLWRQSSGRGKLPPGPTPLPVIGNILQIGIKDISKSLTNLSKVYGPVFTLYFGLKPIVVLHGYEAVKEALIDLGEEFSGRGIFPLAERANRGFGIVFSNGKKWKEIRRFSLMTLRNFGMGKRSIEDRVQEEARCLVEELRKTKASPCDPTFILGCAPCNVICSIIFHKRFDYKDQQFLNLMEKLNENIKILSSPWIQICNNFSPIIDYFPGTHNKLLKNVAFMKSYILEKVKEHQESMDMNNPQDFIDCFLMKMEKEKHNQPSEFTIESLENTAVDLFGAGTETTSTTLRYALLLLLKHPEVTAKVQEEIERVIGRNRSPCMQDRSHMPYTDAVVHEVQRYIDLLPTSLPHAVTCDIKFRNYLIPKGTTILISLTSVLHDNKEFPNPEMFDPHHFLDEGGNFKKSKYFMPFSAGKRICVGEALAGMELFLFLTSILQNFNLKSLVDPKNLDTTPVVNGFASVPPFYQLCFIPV

MV4-11 [9] = test: Antitumor activity against human MV4-11 cells harboring FLT3 ITD xenografted in athymic BALB/c nude mouse assessed as survival at 50 mg/kg, po qd administered for 21 consecutive days measured up to 55 days ( Rvb = 33 days ); type: functional
[10] = Terminal half life in BALB/c mouse at 30 mg/kg, po administered as single dose; type: ADME, organism-based; design: dose 30 mg/kg, route oral; settings: in vivo, read-out: beta t1/2 (converted)
[11] = Oral bioavailability in BALB/c mouse at 30 mg/kg, administered as single dose; type: ADME, organism-based; settings: in vivo
[12] = Cmax in Beagle dog at 3 mg/kg, po administered via gelatin capsule as single dose; type: ADME, organism-based, Canis lupus familiaris; design: dose 3 mg/kg, route oral; settings: in vivo
[13] = AUC (0 to 8 hrs) in BALB/c mouse at 30 mg/kg, po administered as single dose; type: ADME, organism-based; design: time < 8 hr, dose 30 mg/kg, route oral; settings: plasma
[14] = Plasma protein binding in mouse at 1000 ng/ml by LC/MS/MS analysis; type: ADME, cell-free; settings: read-out: PPB (converted); method in brief: as §1
MV4-11 [15] = test: Antitumor activity against human MV4-11 cells harboring FLT3 ITD xenografted in athymic BALB/c nude mouse assessed as survival at 25 mg/kg, po qd administered for 21 consecutive days measured up to 55 days ( Rvb = 33 days ); type: functional
[16] = Apparent permeability from apical to basolateral side in human Caco2 cells at 5 uM after 2 hrs by LC/MS analysis at pH 7.4; type: ADME, cell-based; settings: Caco-2, pH 7.4
Method in brief: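 Compound at 5 μM in HBSS (DMSO <1%) applied apically or basolaterally to 21–28 day Caco-2 monolayers, both sides pH 7.4. Both sides sampled at 2 h, LC/MS quantitation with 4-point calibration. Monolayer integrity checked by TEER (450–650 Ωcm²) and Lucifer Yellow.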

MV4-11 [17] = test: Antiproliferative activity against human MV4-11 cells harboring FLT3 […] mutant assessed as cell viability after 48 hrs by Cell titer Glo assay; type: functional; settings: MV4-11, 48 h
[18] = biological target: Non-receptor tyrosine-protein kinase TYK2 (Homo sapiens, UniProt P29597); test: Inhibition of recombinant TYK2
Chain of Non-receptor tyrosine-protein kinase TYK2 (P29597 whole entry): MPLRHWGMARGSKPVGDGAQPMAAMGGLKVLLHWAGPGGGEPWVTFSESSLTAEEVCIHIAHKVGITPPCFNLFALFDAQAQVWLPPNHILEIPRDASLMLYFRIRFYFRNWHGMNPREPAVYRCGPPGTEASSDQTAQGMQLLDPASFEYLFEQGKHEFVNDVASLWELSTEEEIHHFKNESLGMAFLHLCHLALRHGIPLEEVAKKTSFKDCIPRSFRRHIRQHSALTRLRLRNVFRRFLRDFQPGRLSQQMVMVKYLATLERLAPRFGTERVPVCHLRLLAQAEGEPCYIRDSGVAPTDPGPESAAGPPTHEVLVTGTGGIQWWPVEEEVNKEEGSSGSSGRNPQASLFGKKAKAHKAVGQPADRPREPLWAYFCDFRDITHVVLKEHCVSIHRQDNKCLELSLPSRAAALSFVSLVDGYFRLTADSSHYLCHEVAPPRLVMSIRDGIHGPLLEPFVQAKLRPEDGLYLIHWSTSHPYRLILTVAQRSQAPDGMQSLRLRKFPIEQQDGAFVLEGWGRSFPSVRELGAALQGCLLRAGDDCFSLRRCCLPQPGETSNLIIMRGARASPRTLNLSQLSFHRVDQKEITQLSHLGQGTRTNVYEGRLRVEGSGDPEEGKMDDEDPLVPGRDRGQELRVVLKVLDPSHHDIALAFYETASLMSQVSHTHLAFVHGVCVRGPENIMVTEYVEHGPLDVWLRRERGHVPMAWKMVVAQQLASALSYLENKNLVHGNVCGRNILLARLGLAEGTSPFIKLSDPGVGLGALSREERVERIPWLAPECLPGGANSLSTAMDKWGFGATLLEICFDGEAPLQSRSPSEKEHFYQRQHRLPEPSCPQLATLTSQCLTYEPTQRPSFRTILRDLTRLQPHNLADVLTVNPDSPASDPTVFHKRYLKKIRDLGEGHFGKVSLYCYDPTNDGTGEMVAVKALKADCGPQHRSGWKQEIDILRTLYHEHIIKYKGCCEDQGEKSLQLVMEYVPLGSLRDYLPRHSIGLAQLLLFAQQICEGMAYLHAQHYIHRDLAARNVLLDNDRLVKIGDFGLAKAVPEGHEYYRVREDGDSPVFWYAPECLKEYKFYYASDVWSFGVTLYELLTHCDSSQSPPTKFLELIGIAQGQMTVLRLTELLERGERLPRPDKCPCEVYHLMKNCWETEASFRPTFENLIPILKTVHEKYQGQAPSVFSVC

[19] = Terminal half life in Wistar rat at 10 mg/kg, po administered as single dose; type: ADME, organism-based; design: dose 10 mg/kg, route oral; settings: in vivo, read-out: beta t1/2 (converted)
[20] = Plasma protein binding in dog at 1000 ng/ml by LC/MS/MS analysis; type: ADME, cell-free, Canis lupus familiaris; settings: read-out: PPB (converted); method in brief: as §1
[21] = biological target: Cyclin-dependent kinase 2/cyclin A (Homo sapiens, UniProt P24941); test: Inhibition of recombinant CDK2/Cyclin A using RbinG as substrate after 2 hrs by luminescence assay; type: protein-complex assay
Mus musculus [22] = test: Toxicity in athymic BALB/c nude mouse allografted with mouse BA/F3 cells harboring JAK2 V617F mutant assessed as body weight loss at 75 and 150 mg/kg, po administered twice daily for 13 consecutive days starting from day 4 post challenge relative to control; settings: in vivo
[23] = Oral bioavailability in Wistar rat at 10 mg/kg, administered as single dose; type: ADME, organism-based; settings: in vivo
[24] = Oral bioavailability in Beagle dog at 3 mg/kg, administered as single dose; type: ADME, organism-based, Canis lupus familiaris; settings: in vivo
[25] = Antiproliferative activity against mouse BA/F3 cells harboring JAK2 V617F mutation assessed as cell viability after 48 hrs by Cell titer Glo assay; type: functional; settings: BaF3, 48 h
in vitro = settings: PAMPA
[26] = Half life in dog liver microsomes at 5 uM by LC/MS/MS analysis; type: ADME, Canis lupus familiaris, Microsome
Method in brief: (§3)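 Compound at 5 μM incubated at 37 °C with dog or rat liver microsomes (~0.87 mg/mL) in 50 mM potassium phosphate pH 7.4 with NADPH regenerating system.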

[27] = Half life in rat liver microsomes at 5 uM by LC/MS/MS analysis; type: ADME, Microsome; method in brief: as §3
[28] = AUC ( 0 to 8 hrs) in Beagle dog at 3 mg/kg, po administered via gelatin capsule as single dose; type: ADME, organism-based, Canis lupus familiaris; design: time < 8 hr, dose 3 mg/kg, route oral; settings: plasma
physchem = settings: phosphate buffer saline, pH 7
[29] = AUC (0 to 8 hrs) in Wistar rat at 10 mg/kg, po administered as single dose; type: ADME, organism-based; design: time < 8 hr, dose 10 mg/kg, route oral; settings: plasma
Cytochrome P450 2C19 = Cytochrome P450 2C19 (Homo sapiens, UniProt P33261); test: Inhibition of CYP2C19 in human liver microsomes assessed as decrease in formation of 4-hydroxymephenytoin from mephenytoin substrate after 60 mins by LC-MS/MS; type: ADME, Microsome; method in brief: as §2
Chain of Cytochrome P450 2C19 (P33261 whole entry): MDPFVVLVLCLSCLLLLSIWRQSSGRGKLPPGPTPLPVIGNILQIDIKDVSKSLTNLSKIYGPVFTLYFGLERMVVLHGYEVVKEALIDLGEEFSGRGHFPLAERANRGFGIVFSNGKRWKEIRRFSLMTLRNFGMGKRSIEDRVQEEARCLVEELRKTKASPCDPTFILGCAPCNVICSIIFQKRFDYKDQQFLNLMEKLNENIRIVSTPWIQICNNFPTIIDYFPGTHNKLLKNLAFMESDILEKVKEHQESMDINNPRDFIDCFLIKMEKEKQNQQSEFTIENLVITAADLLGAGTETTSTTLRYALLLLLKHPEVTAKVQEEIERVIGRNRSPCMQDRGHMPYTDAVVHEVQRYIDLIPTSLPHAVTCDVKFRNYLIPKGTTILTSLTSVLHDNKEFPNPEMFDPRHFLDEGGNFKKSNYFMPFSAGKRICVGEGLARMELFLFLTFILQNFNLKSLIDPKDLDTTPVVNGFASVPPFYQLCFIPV

CYP3A4 = CYP3A4 (Homo sapiens, UniProt P08684); test: Inhibition of CYP3A4 in human liver microsomes assessed as decrease in formation of 1-hydroxymidazolam from midazolam substrate at 5 uM after 5 mins by LC-MS/MS; type: ADME, Microsome; settings: probe midazolam; method in brief: as §2
Chain of CYP3A4 (P08684 whole entry): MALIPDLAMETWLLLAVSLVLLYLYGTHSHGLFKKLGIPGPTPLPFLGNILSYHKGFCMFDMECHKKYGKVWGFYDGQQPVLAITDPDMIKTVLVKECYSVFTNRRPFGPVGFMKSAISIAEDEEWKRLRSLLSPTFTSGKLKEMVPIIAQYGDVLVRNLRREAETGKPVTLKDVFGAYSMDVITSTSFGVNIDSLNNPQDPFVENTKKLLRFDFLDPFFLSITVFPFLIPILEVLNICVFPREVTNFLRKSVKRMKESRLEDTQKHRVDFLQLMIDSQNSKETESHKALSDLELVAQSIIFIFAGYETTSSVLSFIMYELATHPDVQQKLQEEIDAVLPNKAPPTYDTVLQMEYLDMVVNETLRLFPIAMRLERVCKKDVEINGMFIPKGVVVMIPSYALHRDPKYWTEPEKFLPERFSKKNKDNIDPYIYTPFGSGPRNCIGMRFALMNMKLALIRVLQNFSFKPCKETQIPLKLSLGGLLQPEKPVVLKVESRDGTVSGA

[30] = Tmax in Beagle dog at 3 mg/kg, po administered via gelatin capsule as single dose; type: ADME, organism-based, Canis lupus familiaris; design: dose 3 mg/kg, route oral; settings: in vivo
CYP2D6 = CYP2D6 (Homo sapiens, UniProt P10635); test: Inhibition of CYP2D6 in human liver microsomes assessed as decrease in formation of dextrorphan from dextromethorphan substrate at 5 uM after 30 mins by LC-MS/MS; type: ADME, Microsome; settings: probe dextromethorphan; method in brief: as §2
Chain of CYP2D6 (P10635 whole entry): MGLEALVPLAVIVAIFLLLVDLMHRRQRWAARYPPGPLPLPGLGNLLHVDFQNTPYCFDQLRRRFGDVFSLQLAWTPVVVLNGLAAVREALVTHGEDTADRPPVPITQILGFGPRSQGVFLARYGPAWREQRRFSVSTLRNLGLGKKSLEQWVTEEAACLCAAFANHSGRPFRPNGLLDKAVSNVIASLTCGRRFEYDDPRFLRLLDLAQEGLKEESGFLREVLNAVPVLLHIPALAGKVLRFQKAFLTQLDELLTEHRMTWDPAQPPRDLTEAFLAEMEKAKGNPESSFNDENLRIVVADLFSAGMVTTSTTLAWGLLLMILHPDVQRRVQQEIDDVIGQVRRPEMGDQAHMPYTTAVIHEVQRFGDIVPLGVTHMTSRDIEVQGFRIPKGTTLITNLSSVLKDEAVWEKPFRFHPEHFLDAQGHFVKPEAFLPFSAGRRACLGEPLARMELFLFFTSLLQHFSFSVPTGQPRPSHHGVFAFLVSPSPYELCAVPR

[31] = Antitumor activity against mouse BA/F3 cells harboring JAK2 V617F mutant allografted in athymic BALB/c nude mouse assessed as normalization of liver weight at 150 mg/kg, po bid administered on day 4 post inoculation for 13 consecutive days measured on day 13 relative to vehicle-treated control; type: functional, BaF3
Method in brief: (§4)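 Female BALB/c nude mice given 2 × 10⁶ Ba/F3-JAK2 V617F cells by tail vein in serum-free medium. Oral dosing twice daily at 75 or 150 mg/kg (free base) from day 4 for 13 days, 8 mice per group, 4 naive baseline mice. Spleens and livers weighed at sacrifice; ANOVA with Dunnett's test.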

[32] = Antitumor activity against mouse BA/F3 cells harboring JAK2 V617F mutant allografted in athymic BALB/c nude mouse assessed as normalization of spleen weight at 150 mg/kg, po bid administered on day 4 post inoculation for 13 consecutive days measured on day 13 relative to vehicle-treated control; type: functional, BaF3; method in brief: as §4

SMILES: C1=N/C2=N/c3ccc(OCCN4CCCC4)c(c3)COC/C=C/COCc3cccc(c3)C(=C1)N2 (mixture of isomers) [PACRITINIB]
- half-life [1]: 3.4 h
- Cmax [2]: 292 ng/mL
- IC50 [3]: 1280 nM
- Survival (MV4-11 [4]): 55 days
- fraction unbound at 1000 ng/ml [5]: 0.0012
- Cmax [6]: 114 ng/mL
- Activity (Mus musculus [7]): Non-toxic
- IC50 (Cytochrome P450 1A2): > 5000 nM
- Activity (Mus musculus [8]): Non-toxic
- IC50 (Cytochrome P450 2C9): > 5000 nM
- Survival (MV4-11 [9]): 55 days
- half-life [10]: 0.84 h
- bioavailability [11]: 39%
- Cmax [12]: 11.5 ng/mL
- AUC(0-t) at 8 h [13]: 399 ng·h/mL
- fraction unbound at 1000 ng/ml [14]: 0.0059
- Survival (MV4-11 [15]): 35 days
- Papp A→B at 2 h, 5 µM [16]: 16 ×10⁻⁶ cm/s
- GI50 (MV4-11 [17]): 47 nM
- IC50 [18]: 50 nM
- half-life [19]: 5.7 h
- fraction unbound at 1000 ng/ml [20]: 0.0037
- IC50 [21]: 3900 nM
- Activity (Mus musculus [22]): Non-toxic
- bioavailability [23]: 10%
- bioavailability [24]: 24%
- GI50 [25]: 160 nM
- Papp at 5 h, 1 µM (in vitro): 9.3 ×10⁻⁶ cm/s
- half-life at 5 µM [26]: 0.683 h
- half-life at 5 µM [27]: 0.3 h
- AUC(0-t) at 8 h [28]: 53 ng·h/mL
- solubility (physchem): > 150 µg/mL
- AUC(0-t) at 8 h [29]: 599 ng·h/mL
- IC50 (Cytochrome P450 2C19): > 5000 nM
- inhibition at 5 min, 5 µM (CYP3A4): 20%
- Tmax [30]: 2 h
- inhibition at 0.5 h, 5 µM (CYP2D6): 20%

SMILES: C1=CCOCc2cc(ccc2OCCN2CCCC2)Nc2nccc(n2)-c2cccc(c2)COC1.Cl (mixture of isomers)
- Activity [31]: 99%
- Activity [32]: 42%

Reference: ChEMBL document CHEMBL2176955, “Discovery of the macrocycle 11-(2-pyrrolidin-1-yl-ethoxy)-14,19-dioxa-5,7,26-triaza-tetracyclo[19.3.1.1(2,6).1(8,12)]heptacosa-1(25),2(26),3,5,8,10,12(27),16,21,23-decaene (SB1518), a potent Janus kinase 2/fms-like tyrosine kinase-3 (JAK2/FLT3) inhibitor for the treatment of myelofibrosis and …” (J Med Chem, 2011)
